Screens deposited in PubChem by several laboratories.
ATG4B inh: inhibitors of human ATG4B cysteine protease; Q9Y4P1; 340,000 tested, 0.51% active; inhibition, % at 8.33 µM; ATG4B cleavage of LC3-PLA2, NBD-HPC fluorescence, 1 h; in the data active = inhibition above about 40%
LEDGF integ inh: blocks HIV-1 LEDGF/p75-dependent DNA integration. TR-FRET IN-LEDGF/p75 DNA integration, Eu/Cy5. inhibition, % at 3.7 µM. 370,000 tested, 0.64% active. AID 743269;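 active = inhibition above the screen-wide mean plus 3 SD, cut at about 13% in these data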;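 note: signal is the Cy5 over europium emission ratio at 671 and 618 nm; 0% = plate median of compound wells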
rCAG RNA binder: r(CAG) repeat RNA binding. inhibition, % at 3 µM. 370,000 tested, 1.3% active. AID 651821. TO-PRO-1 dye displacement fluorescence;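 active = inhibition above the plate cutoff, the mean of all test compounds on that plate plus 3 SD, cut at about 35% in these data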;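 note: 0% = DMSO alone and 100% = 100 µM mitoxantrone as full dye displacement; higher means more dye released from RNA so lower well fluorescence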
CSN inh: blocks human CSN-mediated cullin deneddylation; 360,000 tested, 0.38% active; AID 651999; inhibition, % at 12.5 µM; Purified CSN, SCF-Nedd8-OG deneddylation, fluorescence polarization; Q92905;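 active = pattern-corrected inhibition above about 35%, with an unprinted fluorescence ratio check between 0.5 and 1.5, limit read from the data, passing the limit was not always enough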;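 note: 0% = enzyme with substrate and 100% = substrate without enzyme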
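Material: human Csn5 produced in HEK293T cells; Input: enzyme 0.24 nM; Reagent: SCFSkp2-Nedd8OG substrate at 10 nM final; Dosing: 12.5 µM compound; Incubation: 90 min reaction at room temperature; Detection: fluorescence polarization of the substrate; Evaluation: % inhibition of substrate cleavage by Csn5; Control set: substrate-only high control, full reaction low control.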
MBD2 inh: blocks human MBD2 binding to methylated DNA; Q9UBB5; TR-FRET, MBD2 binding to methylated oligonucleotide; inhibition, % at 4.4 µM; 370,000 tested, 0.31% active; in the data active = inhibition above about 13%
UHRF1 binding: UHRF1 methyl-DNA binding inhibition | UHRF1 binding to methylated oligo, TR-FRET | inhibition, % at 4.4 µM | 370,000 tested, 0.75% active; in the data active = inhibition above about 21%;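 note: UHRF1 SRA domain binding a hemimethylated CpG hairpin DNA probe; 0% = median of test compound wells and 100% = reference inhibitor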
Target sequence (Q96T88 whole entry, looked up, the tested form may be a part): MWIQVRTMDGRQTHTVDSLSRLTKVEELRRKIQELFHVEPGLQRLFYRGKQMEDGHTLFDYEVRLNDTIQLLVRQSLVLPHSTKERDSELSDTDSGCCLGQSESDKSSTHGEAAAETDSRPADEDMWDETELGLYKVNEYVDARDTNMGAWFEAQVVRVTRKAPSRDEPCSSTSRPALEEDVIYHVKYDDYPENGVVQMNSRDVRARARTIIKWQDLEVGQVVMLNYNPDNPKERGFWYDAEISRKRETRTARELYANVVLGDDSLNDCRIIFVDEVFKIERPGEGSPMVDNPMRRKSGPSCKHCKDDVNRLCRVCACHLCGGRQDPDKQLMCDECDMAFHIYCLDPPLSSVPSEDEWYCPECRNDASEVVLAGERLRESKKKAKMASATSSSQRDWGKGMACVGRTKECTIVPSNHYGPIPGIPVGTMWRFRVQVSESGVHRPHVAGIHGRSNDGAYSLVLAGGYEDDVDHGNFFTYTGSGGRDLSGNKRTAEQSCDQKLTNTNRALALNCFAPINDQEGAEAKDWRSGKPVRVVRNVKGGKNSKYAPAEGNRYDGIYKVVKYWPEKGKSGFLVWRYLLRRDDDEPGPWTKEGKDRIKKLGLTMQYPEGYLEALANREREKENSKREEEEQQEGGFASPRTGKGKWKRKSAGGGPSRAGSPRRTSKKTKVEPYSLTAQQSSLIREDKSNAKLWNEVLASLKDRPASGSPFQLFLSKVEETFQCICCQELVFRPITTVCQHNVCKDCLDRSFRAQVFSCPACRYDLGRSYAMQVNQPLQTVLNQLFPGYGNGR
IN multimer act: counter-screen for LEDGF/p75 integration inhibitors: HIV-1 integrase multimerization activators; shares compounds with LEDGF integ inh; TR-FRET HIV-1 integrase multimerization, biochemical; activation, % at 7.7 µM; 2,000 tested, 17% active; AID 1053131; in the data active = activation above about 8.9%
TRFRET interf: TR-FRET optical interference, LEDGF/p75 integration counter-screen; shares compounds with LEDGF integ inh; TR-FRET optical interference counterscreen, HIV-1 IN multimerization; inhibition, % at 7.7 µM; 2,000 tested, under 10 active; AID 1053135;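 active = inhibition above the mean over all tested compounds plus 3 SD, which no compound reached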;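 note: 0% = integrase with antibodies and DMSO and 100% = antibodies without integrase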
LEDGF integ conf: LEDGF/p75-dependent HIV-1 integration inhibition, confirmation | shares compounds with LEDGF integ inh | TR-FRET LEDGF/p75-dependent HIV-1 integration, biochemical | inhibition, % at 3.7 µM | 2,000 tested, 36% active | AID 1053136; in the data active = inhibition above about 14%
The depositor's hits bear a star. Only some compounds are listed: those with a hit (about 3.1% of all), similar ones and a draw of the others.

Screening CN1[C@H](Cc2ccccc2)COc2cccc(N3CCCC3)c2S1(=O)=O returned LEDGF integ inh -1, rCAG RNA binder 4, MBD2 inh 4 and UHRF1 binding -2.
For O[C@H](COc1cccc(C(F)(F)F)c1)CN1CCC(C(O)(c2ccccc2)c2ccccc2)CC1 the results were LEDGF integ inh 5, rCAG RNA binder -3, MBD2 inh -1 and UHRF1 binding 1.
CCC1(CC)Cc2ccccc2-c2nc(NCCCO)[nH]c(=O)c21 was read as ATG4B inh -1, LEDGF integ inh 14*, rCAG RNA binder 1, CSN inh -5, MBD2 inh 2, UHRF1 binding 3, IN multimer act 0, TRFRET interf -2 and LEDGF integ conf 6.
For NC(=O)C1(c2ccccc2)CCC(=O)N1c1ccccc1 (stereo unspecified) the results were ATG4B inh -8, LEDGF integ inh 35*, rCAG RNA binder 0, CSN inh 3, MBD2 inh 3, UHRF1 binding 3, IN multimer act 1, TRFRET interf -4 and LEDGF integ conf -1.
`CC(COc1ccc(C#N)cc1F)CN1CCC(C(O)(c2ccccc2)c2ccccc2)CC1` (stereo unspecified) gave LEDGF integ inh -3, rCAG RNA binder 2, MBD2 inh 0 and UHRF1 binding 0.
COc1ccc(C2c3[nH]c4ccccc4c3C[C@H]3C(=O)N(c4ccccc4C(=O)N4CCC[C@@H]4C(=O)O)C(=O)N23)cc1 (stereo partly specified) was read as ATG4B inh -26, LEDGF integ inh -2, rCAG RNA binder 32, CSN inh -1, MBD2 inh 4 and UHRF1 binding -1.
`O=C(Cc1c[nH]c2ccccc12)Nc1ccc(Nc2ccncc2)cc1` gave LEDGF integ inh 1, rCAG RNA binder 11, MBD2 inh -2 and UHRF1 binding -2.
Cc1ccc(CNC(=O)OC(C)(C)C)c(/C=C/S(=O)(=O)NC2CCCC2)c1 was read as LEDGF integ inh -5, rCAG RNA binder 0, MBD2 inh 4 and UHRF1 binding 3.
Screening CCc1ccc(N2C=C(C(=O)OC)C(c3cccc4ccccc34)C(C#N)=C2N)cc1 (stereo unspecified) returned LEDGF integ inh 22*, rCAG RNA binder 16, CSN inh -3, MBD2 inh 9, UHRF1 binding 7, IN multimer act 1, TRFRET interf -3 and LEDGF integ conf 4.
Cc1ccc(C(=O)N2CCN(c3ccc4c(c3)C3CC4CCN3C(=O)OCc3ccccc3)CC2)cc1 (stereo unspecified) was read as LEDGF integ inh 1, rCAG RNA binder 9, CSN inh -4, MBD2 inh -4 and UHRF1 binding -1.
`CCN(Cc1cccs1)c1ncnc2ccc(-c3ccc4c(c3)OCO4)cc12` gave LEDGF integ inh 0, MBD2 inh 0 and UHRF1 binding 5.
For COC(=O)C1=C(N)N(c2ccc(F)cc2)C2=C(C(=O)CCC2)C1c1ccc2c(c1)OCO2 (stereo unspecified) the results were ATG4B inh 2, LEDGF integ inh 18*, rCAG RNA binder 2, CSN inh -2, MBD2 inh -2, UHRF1 binding 4, IN multimer act 0, TRFRET interf 0 and LEDGF integ conf -10.
Cc1ccc(NC(=S)NNC(=O)c2cnccn2)cc1 was read as LEDGF integ inh -5, rCAG RNA binder 2, MBD2 inh 4 and UHRF1 binding 1.
Cc1cc(C)n(-c2nc3ccccc3nc2NCCc2ccccc2)n1 was read as ATG4B inh -1, LEDGF integ inh 21*, rCAG RNA binder 4, CSN inh -2, MBD2 inh 0, UHRF1 binding 2, IN multimer act 0, TRFRET interf 0 and LEDGF integ conf 2.
For Cc1ccc(C(=O)Nc2cccc3[nH]c(C(F)(F)F)nc23)cc1 the results were ATG4B inh 4, LEDGF integ inh 3, rCAG RNA binder 3, CSN inh 8, MBD2 inh -7 and UHRF1 binding -3.
C=CCSc1nc2sc3c(c2c(=O)n1-c1ccc(C)cc1)CCN(C)C3 was read as ATG4B inh -5, LEDGF integ inh 34*, rCAG RNA binder 4, CSN inh 0, MBD2 inh 3, UHRF1 binding 2, IN multimer act -1, TRFRET interf 5 and LEDGF integ conf -5.
For Cc1nn(Cc2ccc(F)cc2)c(C)c1NC(=O)c1noc2c1CCCCC2 the results were ATG4B inh 1, LEDGF integ inh 40*, rCAG RNA binder -9, CSN inh 0, MBD2 inh 0, UHRF1 binding -1, IN multimer act -1, TRFRET interf 2 and LEDGF integ conf -3.
Screening CCC(CC)C(=O)OCC(=O)NC12CC3CC(CC(C3)C1)C2 returned ATG4B inh 7, LEDGF integ inh 14*, rCAG RNA binder -9, CSN inh -6, MBD2 inh -2, UHRF1 binding 5, IN multimer act -2, TRFRET interf 10 and LEDGF integ conf 6.
`Cc1ccnc(NS(=O)(=O)c2ccc(NC(=O)c3ccccc3F)cc2)n1` gave ATG4B inh -7, LEDGF integ inh 25*, rCAG RNA binder 1, CSN inh 0, MBD2 inh -6, UHRF1 binding 4, IN multimer act 1, TRFRET interf -2 and LEDGF integ conf -3.
For CCCc1cnc(Nc2nc(C(N)Cc3ccc(OC)cc3)cs2)nc1 (stereo unspecified) the results were LEDGF integ inh 13*, rCAG RNA binder 16, CSN inh 0, MBD2 inh 6, UHRF1 binding 0, IN multimer act -1, TRFRET interf 4 and LEDGF integ conf -8.
Screening Fc1cccc(Cl)c1/C=N/Nc1ccccn1 returned ATG4B inh -2, LEDGF integ inh 2, rCAG RNA binder -2, CSN inh 1, MBD2 inh -1 and UHRF1 binding 0.
`O=C(NC1CCCCCC1)c1cccnc1Sc1ccccc1` gave ATG4B inh -6, LEDGF integ inh 24*, rCAG RNA binder -6, CSN inh -13, MBD2 inh -4, UHRF1 binding -2, IN multimer act 0, TRFRET interf 0 and LEDGF integ conf -3.
